Results reported in ChEMBL document CHEMBL1131620, “Identification of novel ligands for the gabapentin binding site on the alpha2delta subunit of a calcium channel and their evaluation as anticonvulsant agents” (J Med Chem, 1998).

Assay: Inhibition of specific binding of [3H]gabapentin to Gabapentin binding sites located on the alpha-2-delta subunit of calcium channel.
Parameters: species or system Oryctolagus cuniculus
How it was run: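 [3H]Gabapentin displacement from gabapentin sites on the calcium channel α2δ subunit. IC50 (nM) is the concentration giving half-maximal inhibition of specific radioligand binding.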

**Q.** With C[C@@H]1C[C@H](C)CC(CN)(CC(=O)O)C1 (stereo in doubt; 27) as the molecule, how does the IC50 read?
**A.** 0.14 µM

**Q.** Which IC50 does the source give for C[C@H]1CC[C@@](CN)(CC(=O)O)CC1 here?
**A.** 0.44 µM

**Q.** For NC[C@]1(CC(=O)O)CC[C@@H](c2ccccc2)CC1, which IC50 is on record?
**A.** > 10 µM

**Q.** With CC1(C)CC(C)(C)CC(CN)(CC(=O)O)C1 as the molecule, how does the IC50 read?
**A.** > 10 µM

**Q.** Which IC50 does the source give for C[C@H]1CC[C@](CN)(CC(=O)O)CC1 here?
**A.** > 10 µM

**Q.** Which IC50 does the source give for CCC1CCCC(CN)(CC(=O)O)C1 (configuration not stated) here?
**A.** 0.28 µM

**Q.** With CC[C@H]1CC[C@@](CN)(CC(=O)O)CC1 as the molecule, how does the IC50 read?
**A.** 0.7 µM

**Q.** For CC1(C)CCCC(CN)(CC(=O)O)C1 (configuration not stated), which IC50 is on record?
**A.** 0.88 µM

**Q.** Which IC50 does the source give for CCCC1CCCC(CN)(CC(=O)O)C1 (configuration not stated) here?
**A.** 3.3 µM

**Q.** Which IC50 does the source give for CC(C)C1CCCC(CN)(CC(=O)O)C1 (configuration not stated) here?
**A.** 6.27 µM

**Q.** Which IC50 does the source give for NCC1(CC(=O)O)CCOCC1 here?
**A.** 2.38 µM

**Q.** With NCC1(CC(=O)O)CCCCC1C1CCCCC1 (configuration not stated) as the molecule, how does the IC50 read?
**A.** > 10 µM

**Q.** For NCC1(CC(=O)O)CCNCC1, which IC50 is on record?
**A.** > 10 µM

**Q.** For CC1(C)CCC(CN)(CC(=O)O)CC1, which IC50 is on record?
**A.** 1.31 µM

**Q.** Which IC50 does the source give for NCC1(CC(=O)O)CCSCC1 here?
**A.** 0.385 µM

**Q.** For COC1CCCCC1(CN)CC(=O)O (configuration not stated), which IC50 is on record?
**A.** > 10 µM

**Q.** For C[C@@H]1CCC[C@@](CN)(CC(=O)O)C1, which IC50 is on record?
**A.** 0.042 µM

**Q.** For CC1CCCC(CN)(CC(=O)O)C1 (configuration not stated), which IC50 is on record?
**A.** > 10 µM

**Q.** For NCC1(CC(=O)O)CCCC(c2ccccc2)C1 (configuration not stated), which IC50 is on record?
**A.** > 10 µM

**Q.** For C[C@H]1CCC[C@](CN)(CC(=O)O)C1, which IC50 is on record?
**A.** 0.073 µM

**Q.** With C[C@@H]1C[C@H](C)CC(CN)(CC(=O)O)C1 (stereo in doubt; 28) as the molecule, how does the IC50 read?
**A.** > 10 µM
